Test results taken from ChEMBL document CHEMBL1122366, “Potential antiatherosclerotic agents. 3. Substituted benzoic and non benzoic acid analogues of cetaben” (1983).

Columns and labels:
Rattus norvegicus [1] = experiment: In vivo sterol lowering activity when dosed as 0.03 % of the diet; assay type: functional
Outline: (§1)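 Normal rats were dosed in the diet. Serum sterol and triglyceride levels were measured and expressed as the mean percent of control values. Significance versus control was reported at p < 0.05, 0.01 and 0.001.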

Rattus norvegicus [2] = experiment: In vivo sterol lowering activity when dosed as 0.01 % of the diet; assay type: functional; outline: as §1
Rattus norvegicus [3] = experiment: In vivo sterol lowering activity at dose of 0.10 % of the diet; assay type: functional; outline: as §1
[4] = molecular target: T1, Sterol O-acyltransferase 1 (Rattus norvegicus) (UniProt O70536); experiment: In vitro inhibition of acyl coenzyme A:cholesterol acyltransferase; set-up: concentration or dose not given beside the values; conditions: concentration not given here
T1 sequence (whole entry): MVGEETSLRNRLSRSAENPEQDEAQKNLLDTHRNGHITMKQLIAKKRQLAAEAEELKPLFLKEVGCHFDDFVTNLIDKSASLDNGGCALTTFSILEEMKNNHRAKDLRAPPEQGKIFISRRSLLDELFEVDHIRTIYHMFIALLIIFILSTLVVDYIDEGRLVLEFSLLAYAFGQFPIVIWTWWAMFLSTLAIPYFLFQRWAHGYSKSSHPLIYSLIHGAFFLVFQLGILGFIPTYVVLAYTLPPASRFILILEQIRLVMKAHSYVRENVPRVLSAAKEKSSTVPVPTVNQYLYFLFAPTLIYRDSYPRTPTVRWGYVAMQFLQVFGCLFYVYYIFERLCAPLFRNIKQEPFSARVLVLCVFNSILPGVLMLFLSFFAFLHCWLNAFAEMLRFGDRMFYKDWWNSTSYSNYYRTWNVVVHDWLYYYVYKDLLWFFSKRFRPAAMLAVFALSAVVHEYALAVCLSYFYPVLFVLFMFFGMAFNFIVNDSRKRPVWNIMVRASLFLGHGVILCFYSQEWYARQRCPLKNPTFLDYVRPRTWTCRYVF
Outline: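 Enzyme fatty acyl-CoA:cholesterol acyltransferase (ACAT), assayed in vitro at a single drug concentration of 5.2 μg/mL. The value is the mean percent inhibition of enzyme activity.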

Rattus norvegicus [5] = experiment: In vivo triglyceride lowering activity when dosed as 0.01 % of the diet; assay type: functional; outline: as §1
Rattus norvegicus [6] = experiment: In vivo triglyceride lowering activity when dosed at 0.03 % of the diet; assay type: functional; outline: as §1
Rattus norvegicus [7] = experiment: In vivo triglyceride lowering activity dosed at 0.10 % of the diet.; assay type: functional; outline: as §1

Structure (SMILES) | serum sterol level, percent of control (Rattus norvegicus [1]) [%] | serum sterol level, % of control (Rattus norvegicus [2]) [%] | serum sterol level, percent of control (Rattus norvegicus [3]) [%] | inhibition [4] [%] | serum triglyceride level, percent of control (Rattus norvegicus [5]) [%] | serum triglyceride level, percent of control (Rattus norvegicus [6]) [%] | serum triglyceride, percent of control (Rattus norvegicus [7]) [%]
CCCCCCCCCCCCCCCCNc1ccc(C(=O)NN)cc1 | 105 | 110 | 116 | < 24 | 108 | 84 | 84
CCCCCCCCCCCCCCCCNc1ccc(C(=O)SCCO)cc1 | <86 | <87 | <84 | 1 | 70 | 74 | <59
CCCCCCCCCCCCCCCCNc1ccc(C(=O)C(C#N)C(=O)OCC)cc1 (configuration not stated) | 100 | 115 | 100 | < 40 | 83 | 90 | 105
CCCCCCCCCCCCCCCCNc1ccc(C(=O)NCCS(=O)(=O)O)cc1 | 90 | 91 | <80 | < 45 | <67 | 71 | <56
CCCCCCCCCCCCCCCCNc1ccc(C(=O)OCC(=O)O)cc1 | 88 | 87 | <83 | 45 | 76 | 91 | <65
CCCCCCCCCCCCCCCCNc1cc(C(=O)[O-])c(C(=O)[O-])c(C(=O)[O-])c1.[Na+].[Na+].[Na+] | 100 | 100 | 97 | < 24 | 82 | <68 | 93
CCCCCCCCCCCCCCCCNc1ccc(C(=O)OCC(O)COC(=O)c2cccnc2)cc1 (configuration not stated) | 108 | 103 | 84 | 0 | 93 | 83 | <63
CCCCCCCCCCCCCCCCNc1ccc(O)cc1 | 99 | 104 | 92 | 0 | 118 | 124 | 104
CCCCCCCCCCCCCCCCNc1ccc(C2SCCCS2)cc1 | 92 | 102 | 93 | 9 | 105 | 114 | 91
CCCCCCCCCCCCCCCCNc1ccc(C(=O)OCC(CO)OC(C)=O)cc1 (configuration not stated) | 85 | 118 | 86 | 28 | 90 | <71 | <47
CCCCCCCCCCCCCCCCNc1ccc(C(=O)SCC(O)CO)cc1 (configuration not stated) | 92 | 93 | <82 | 3 | 106 | 83 | <64
CCCCCCCCCCCCCCCCNc1ccc(C(=O)COC)cc1 | 88 | 88 | 91 | < 47 | 77 | 85 | <65
CCCCCCCCCCCCCCCCN(C(C)=O)c1ccc(C(OC(C)=O)C(N)=O)cc1 (configuration not stated) | 111 | 109 | 110 | < 40 | 93 | 86 | 89
CCCCCCCCCCCCCCCCNc1ccc(C(=O)CO)cc1 | 97 | 103 | <85 | 20 | 89 | 75 | <71
CCCCCCCCCCCCCCCCNc1ccc(C(C)=O)cc1 | 119 | 129 | 98 | 14 | 84 | 88 | 78
CCCCCCCCCCCCCCCCNc1ccc(C(=O)O)c(C)c1 | 100 | 101 | 103 | 38 | 112 | 121 | 105
CCCCCCCCCCCCCCCCN(C=O)c1ccc(C(=O)O)cc1 | 96 | <89 | 105 | 12 | 77 | 100 | 78
CCCCCCCCCCCCCCCCNc1ccc(C(=O)O)cn1 | <84 | 102 | 90 | < 45 | 121 | 88 | 94
CCCCCCCCCCCCCCCCNc1ccc(C(=O)Oc2ccc(C(=O)O)cc2)cc1 | 95 | 105 | 93 | < 18 | 98 | 81 | 109
CCCCCCCCCCCCCCCCNc1ccc(C(=O)OCC(C)(C)CO)cc1 | 93 | 97 | 101 | 13 | 103 | 92 | 101
CCCCCCCCCCCCCCCCNc1ccc(C(=O)Oc2ccccc2)cc1 | 85 | 89 | <84 | 0 | 105 | 76 | <76
CCCCCCCCCCCCCCCCNc1ccc(C(=O)NS(=O)(=O)c2ccccc2)cc1 | <84 | 88 | <67 | < 22 | 86 | <55 | <36
CCCCCCCCCCCCCCCCNc1ccc(C(=O)OCC(C)O)cc1 (configuration not stated) | <82 | 96 | <89 | < 19 | <67 | <61 | <59
CCCCCCCCCCCCCCCCNc1ccc(C(=O)OCC(=O)OCC)cc1 | <81 | <80 | <66 | 15 | 92 | 76 | 72
CCCCCCCCCCCCCCCCNc1ccc(C(=O)CC(=O)C(=O)OC)cc1 | 96 | 92 | 85 | < 43 | 101 | 77 | 81
CCCCCCCCCCCCCCCCNc1ccc(C2=NCCO2)cc1 | 100 | 100 | 86 | 0 | 103 | 94 | 76
